# ARFGAP1 inhibitor: inhibitors of rat ARFGAP1 GAP activity, primary screen, biochemical, fluorescence polarization, GDP tracer; Arfgap1-stimulated ARF1 GTP hydrolysis, GDP FP detection; inhibition, % at 16.5 µM; hit rate 0.26% among 360,000; ADP-ribosylation factor GTPase-activating protein 1 (Rattus norvegicus), Q62848;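 active = inhibition above a per-plate limit, mean inhibition of low control wells plus 3 SD, cut at about 25% in these data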;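 note: 0% = DMSO wells with enzyme and 100% = wells lacking Arfgap1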
# Target sequence (Q62848 1-136 limits assumed): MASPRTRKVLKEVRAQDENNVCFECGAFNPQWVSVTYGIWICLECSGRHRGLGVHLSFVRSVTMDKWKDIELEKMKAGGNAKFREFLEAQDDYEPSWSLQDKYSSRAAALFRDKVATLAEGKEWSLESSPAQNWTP
#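 system = rat Arfgap1 catalytic domain, aa 1-136 | technique = FP, GDP Alexa 633 tracer displaced from anti-GDP antibody, 620/688 nm | compound = one concentration, 16.5 µM, DMSO 1.26% | medium = HEPES-based buffer, pH 7.5 | timing = compound-enzyme preincubation 20 min, reaction 120 min, detection 60 min, 25 °C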
# PP5 inh: PP5 phosphatase inhibitors, primary screen, biochemical, fluorescence. hit rate 0.18% among 320,000. inhibition, % at 6.7 µM. purified PP5c, OMFP substrate fluorescence;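 active = inhibition above the campaign's mean inhibition across all tested compounds plus 3 SD, cut at about 9.5% in these data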;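 note: 0% = DMSO only and 100% = 100 µM cantharidin control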
# ASAP1 inh: inhibitors of human ASAP1 ArfGAP activity, primary screen, biochemical, fluorescence polarization. ASAP1-stimulated ARF1 GTP hydrolysis, GDP FP detection. hit rate 0.19% among 360,000. Arf-GAP with SH3 domain, ANK repeat and PH domain-containing protein 1 (Homo sapiens), …. inhibition, % at 16.5 µM. AID 624377, 2012; in the data active = inhibition above about 25%;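 note: 0% = vehicle with enzyme and substrate and 100% = no enzyme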
# PKD1 kinase inh: inhibitors of human PKD1 kinase, biochemical, fluorescence polarization | Serine/threonine-protein kinase D1 (Homo sapiens), Q15139 | PKD1 kinase fluorescence polarization assay | inhibition, % (test concentration not listed) | hit rate 0.056% among 200,000 | AID 797, 2007; in the data active = inhibition above about 50%
# PP5 inh confirm: PP5 phosphatase inhibitors, confirmation, biochemical, fluorescence, human. shares compounds with PP5 inh. Purified PP5, fluorogenic phosphatase substrate. inhibition, % at 6.7 µM. hit rate 22% among 460. AID 2331, 2010; in the data active = inhibition above about 9.5%
# PP1 inh counter: PP1 phosphatase inhibitors, counter-screen for PP5 inhibitor project, biochemical, fluorescence, triplicate; shares compounds with PP5 inh; PP1 enzyme, fluorescent phosphatase substrate; inhibition, % at 6.7 µM; hit rate 4% among 460; in the data active = inhibition above about 16%
# ASAP1 inh confirm: ASAP1 GAP activity inhibitors, confirmation, biochemical, fluorescence polarization, human, triplicate; shares compounds with ASAP1 inh; ASAP1-stimulated Arf1 GTPase, GDP fluorescence polarization; inhibition, % at 16.5 µM; hit rate 37% among 620; AID 624431, 2012;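 active = mean inhibition over triplicates exceeds the hit threshold derived for the earlier primary screening run, cut at about 25% in these data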
# ARFGAP1 confirm: ARFGAP1 inhibitor hit confirmation, biochemical, fluorescence polarization, triplicate; shares compounds with ARFGAP1 inhibitor; ARFGAP1-stimulated ARF1 GTP hydrolysis, GDP tracer FP; inhibition, % at 16.5 µM; hit rate 30% among 890;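 active = average inhibition over triplicates above the hit cutoff set in the earlier primary screen, cut at about 25% in these data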;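 note: 0% = Arfgap1 plus ARF1-GTP with DMSO and 100% = wells lacking Arfgap1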
# Target sequence (Q62848 whole entry, looked up): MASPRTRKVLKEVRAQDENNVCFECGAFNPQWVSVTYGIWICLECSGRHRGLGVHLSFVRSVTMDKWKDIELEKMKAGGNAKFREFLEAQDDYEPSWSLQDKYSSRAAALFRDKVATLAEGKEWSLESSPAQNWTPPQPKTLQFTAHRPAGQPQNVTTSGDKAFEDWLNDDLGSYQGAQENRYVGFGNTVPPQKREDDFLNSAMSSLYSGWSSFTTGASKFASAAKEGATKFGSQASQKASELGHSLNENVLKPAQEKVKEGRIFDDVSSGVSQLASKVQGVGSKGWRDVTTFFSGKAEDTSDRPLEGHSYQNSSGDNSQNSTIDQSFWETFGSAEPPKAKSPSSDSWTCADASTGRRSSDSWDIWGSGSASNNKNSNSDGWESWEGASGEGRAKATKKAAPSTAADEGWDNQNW
# * marks the source's active call; other numbers are inactive results; / = no result shown. Sampled rows, rich in hits. Any-hit rate of the full collection: about 0.54%.
SMILES,ARFGAP1 inhibitor,PP5 inh,ASAP1 inh,PKD1 kinase inh,ASAP1 inh confirm,others
CC(=O)c1ccc(NC2=C(N3CCOCC3)C(=O)c3ccccc3C2=O)cc1,25.3*,10.5*,26.8*,0.7,13.1,PP5 inh confirm=16.2*;PP1 inh counter=0.1;ARFGAP1 confirm=1.4
Cc1ccc2nc(SCC(=O)N3CCCCCC3)nc(=O)n2c1,62.4*,-2.8,44.5*,/,44.3*,ARFGAP1 confirm=76.8*
O=C(NCc1ccccc1)[C@H]1CCCN1,3.7,/,-3.1,/,/,
O=c1cc(-c2ccccc2)oc2c1ccc1ccccc12,7.5,/,-3.9,/,/,
CCCS(=O)(=O)NC(=O)C1(C)CCN(C(=O)c2cc(OC)c(OC)c(OC)c2)C1 (stereo unspecified),6.2,/,12.6,/,/,
Cc1ccc2nc(-c3ccc(Cl)cc3)c(Cc3ccsc3)n2c1,-12.4,/,-5.1,/,/,
COC(=O)C1=C(C)N(C)C(=NCC2CC2)NC1CCc1ccccc1 (stereo unspecified),11.4,/,4.7,/,/,
CNc1ncnc2c1ncn2[C@H]1CN(Cc2ccc(-c3ccccc3)cc2)C[C@@H](CO)O1,-5.0,/,-8.4,/,/,
COc1cc(/C=N/NC(=O)c2cc(-c3ccccc3)nc3ccccc23)ccc1O,11.8,3.1,12.5,/,/,
COC(=O)c1ccc(NC(=O)c2ccc(NC(=O)c3ccco3)cc2)cc1,38.9*,1.6,25.7*,/,37.9*,ARFGAP1 confirm=52.1*
O=C(CSc1ccccc1)Nc1ccc(-c2nc3ccccc3[nH]2)cc1,45.0*,2.2,57.2*,-8.4,57.0*,ARFGAP1 confirm=59.4*
CCn1cc(CCC(=O)Nc2ccc(Oc3cccnc3)cc2)c2ccccc21,-9.2,/,-0.9,/,/,
CCc1nc2c(OCc3c(C)noc3C)cccn2c1N(C=O)Cc1ccccc1,18.2,/,-3.7,/,/,
C[C@H](O)[C@@H]1C(=O)N2CCc3c([nH]c4cccc(-c5ccccc5)c34)[C@@H]2C[C@@H]1N(C)CC1CCCCC1,-4.2,/,1.1,/,/,
CCOC(=O)[C@]12CCCC=C1N(CCc1ccc(OC)c(OC)c1)C(=O)[C@H](CC(=O)NCC13CC4CC(CC(C4)C1)C3)C2,3.3,/,-1.7,/,/,
C[C@@H]1CN([C@@H](C)CO)C(=O)CCCn2nncc2CO[C@H]1CN(C)S(=O)(=O)c1cn(C)cn1,0.8,/,-4.9,/,/,
CCOC(=O)C1=C(CSc2nc(-c3ccccc3)ccc2C#N)OC(N)=C(C#N)C1c1ccccc1 (stereo unspecified),4.6,5.8,27.1*,3.6,15.5,
CCOC(=O)C1=C[C@@H](C(C)C)N(S(=O)(=O)c2ccc(C)cc2)[C@H]1c1ccc(C(C)C)cc1,-3.0,/,0.5,/,/,
COc1ccc(OC)c(Nc2cc3ccccc3c(=O)[nH]2)c1,27.1*,8.7,29.9*,/,15.8,ARFGAP1 confirm=16.7
C[C@@H]1O[C@H](C2CCCC2)CC2=C1C(=O)OC(C)(C)O2,11.1,/,2.9,/,/,
O=C(CNC(=O)c1ccccc1O)N/N=C/c1cc(Br)ccc1OC(=O)/C=C/c1ccco1,21.3,-0.1,26.0*,-2.1,18.9,
CN(C)C(=O)c1cccc(-c2cnc3c(NC=O)cc(-c4ccc(N(C)C)cc4)cn23)c1,8.5,/,-0.8,/,/,
CC(C)C(N)c1csc(NC(=O)Nc2cccc(Cl)c2)n1 (stereo unspecified),-0.9,/,13.5,/,/,
Cn1c(NCc2ccccc2F)nc2cc(-c3cccc(C(F)(F)F)c3)sc2c1=O,-10.9,/,13.7,/,/,
CC(=O)Nc1cc(-c2ccc(N3CCN(C)CC3)cc2)cn2c(-c3ccccc3)cnc12,6.1,/,5.9,/,/,
SMILES,ARFGAP1 inhibitor,PP5 inh,ASAP1 inh,PKD1 kinase inh,ASAP1 inh confirm,others
Clc1ccc(Cn2cc(/C=N/n3cnnc3)c3ccccc32)c(Cl)c1,60.5*,2.8,44.2*,-10.0,50.6*,ARFGAP1 confirm=77.5*
O=c1[nH]c(Nc2ccccc2)cc2ccccc12,32.9*,10.8*,24.9*,-10.6,12.6,PP5 inh confirm=33.9*;PP1 inh counter=0.0;ARFGAP1 confirm=-0.8
O=C(NCc1ccc2c(c1)OCO2)OCc1ccccc1,-16.3,/,-1.3,/,/,
O=[N+]([O-])c1ccc(C=NNC(=S)NN=Cc2ccc([N+](=O)[O-])cc2)cc1,24.6*,/,74.2*,/,164.2*,ARFGAP1 confirm=181.6*
O=C(NC1(O)C(=O)c2ccccc2C1=O)c1ccccc1,36.6*,14.8*,53.0*,-1.5,21.0,PP5 inh confirm=38.7*;PP1 inh counter=12.7;ARFGAP1 confirm=2.6
O=C(NC1(O)C(=O)c2ccccc2C1=O)c1c(Cl)cccc1Cl,26.1*,16.4*,20.6,/,/,PP5 inh confirm=41.5*;PP1 inh counter=7.4;ARFGAP1 confirm=9.8
Cc1ccc(OCc2ccc(C(=O)Nc3ccc(C(N)=O)cc3)o2)c([N+](=O)[O-])c1,85.7*,-0.8,59.9*,-1.7,87.7*,ARFGAP1 confirm=115.6*
Cc1cc(=O)c2c(ccc3c(=O)cc(C)[nH]c32)[nH]1,-3.4,/,5.0,/,/,
CC(=O)Nc1cc(-c2ccc(N3CCN(C)CC3)cc2)cn2c(-c3ccc(S(C)(=O)=O)cc3)cnc12,73.7*,/,68.9*,/,148.5*,ARFGAP1 confirm=141.6*
CC[n+]1c(/C=C/C=C/N(C(C)=O)c2ccccc2)sc2ccccc21,23.4,-0.9,45.0*,-26.5,43.9*,
CCN(CC)CCOC(=O)c1ccc(N/C=C(/C#N)c2nc(-c3ccc(OC)c(OC)c3)cs2)cc1,114.6*,2.2,71.0*,/,184.0*,ARFGAP1 confirm=195.9*
COc1ccc(/C=N/Nc2cc(C)nc3ccc(OC)cc23)c(OC)c1,32.7*,1.8,43.3*,/,92.6*,ARFGAP1 confirm=93.4*
Clc1cccc(Cl)c1CON/C=N/c1ncnc2sccc12,85.6*,4.3,93.2*,-3.7,66.7*,ARFGAP1 confirm=66.0*
Cc1ccc(OCC(=O)Oc2cccc(C)c2C)cc1,9.5,3.7,-9.0,/,/,
CC(=O)c1cccc(-c2ccc3c(=O)[nH]c(Nc4ccccc4)cc3c2)c1,29.9*,9.7*,53.3*,/,39.4*,PP5 inh confirm=29.4*;PP1 inh counter=20.9*;ARFGAP1 confirm=25.7*
COc1ccc(C(=O)c2[nH]c(N)c(C(=O)NCCc3c[nH]c4ccccc34)c2-c2ccccc2C(F)(F)F)cc1,3.7,/,8.7,/,/,
O=C(Nc1ccc2oc(=O)ccc2c1)c1ccc(-c2ccc(Cl)cc2)o1,6.6,-0.3,48.4*,-8.2,68.6*,
COc1ccc(CC(N)c2csc(Nc3ccc(S(C)(=O)=O)cc3)n2)cc1 (stereo unspecified),12.7,/,-1.6,/,/,

# High-throughput results from PubChem BioAssay.
